# Columns and labels:
# Format in all cases: functional
# [1] = species on record: Mus musculus; assay: Peroral dose required to reduce by 50% the score of excitatory behavior induced by intrathecal injection of ferrous chloride in mice; conditions: central, read-out: ID50 (the source's name)
# How it was run: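 Male Slc:ICR mice, 5 weeks old, 10 per dose. Compound given orally 30 min before intrathecal 5 μL of 50 mM FeCl2 in saline (between L6 and S1). Vehicle was water, or 0.5% gum arabic suspension. Behaviour scored 0–5 (biting to death) from 15 min to 1 h. ID50 from three or four doses, relative to vehicle score.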
# [2] = species on record: Rattus norvegicus; assay: Inhibition of lipid peroxidation by rat liver microsomes; design: concentration or dose not given beside the values; conditions: dose or concentration not given here
# How it was run: (§1)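 Rat liver microsomes (S-9), 0.3 mg protein in 40 mM Tris-malate pH 7.4. Peroxidation started with a 1:1 mix of FeCl2 (0.25 mM) and NADPH (3 mM), then 1 h at 37 °C. Compound in DMSO added before incubation, tested up to 1 μM final. Thiobarbituric acid method read-out. Activity relative to DMSO vehicle; IC50 from four concentrations by nonlinear regression, otherwise % inhibition at 1 μM.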
# [3] = species on record: Mus musculus; assay: Percentage increase of locomotor activity in mice
# [4] = tested on: Mus musculus; assay: Locomotor activity was measured in mice after 1 hour administration of methamphetamine; design: unit not given here
# [5] = species on record: Rattus norvegicus; assay: Concentration required to reduce by 50% the amount of lipid peroxide formed in rat liver microsomes; how it was run: as §1
SMILES,ED50 [1] [mg/kg],inhibition [2] [%],Increase [3] [%],Locomotor activity [4],IC50 [5] [nM]
Cc1c(N)c(C)c2c(c1CN(C)C)OC(C)(C)C2,> 50,4,,,
CCCNc1c(C)c(C)c2c(c1C)CC(C)(C)O2,51.1,24,,,
Cc1cc(N)c(C)c2c1OC(C)(C)C2,32.3,19,,,
Cc1cc2c(c(C)c1N)CC(C)(C)O2,16.3,14,,,
Cc1c(C)c2c(c([N+](=O)[O-])c1N)CC(C)(C)O2,> 100,0,,,
Cc1ccc(S(=O)(=O)Nc2c(C)c(C)c3c(c2C)CC(C)(C)O3)cc1,> 100,3,,,
CC1(C)Cc2cc(N)ccc2O1,> 100,5,,,
Cc1c(C)c2c(c(C)c1N)CC(C)(COCc1ccccc1)O2 (stereo unspecified),18.6,,64,1657,280
Cc1c(C)c2c(c(N)c1N)CC(C)(C)O2,> 50,,,,300
Cc1c(N)cc2c(c1C)OC(C)(C)C2,24.4,26,,,
Cc1c(C)c2c(c(C)c1NS(C)(=O)=O)CC(C)(C)O2,> 100,-1,,,
Cc1c(C)c2c(c(C)c1N)C(c1ccc(F)cc1)C(C)(C)O2 (stereo unspecified),26.7,,181.3,2156,280
CCCc1ccc(C2c3c(C)c(N)c(C)c(C)c3OC2(C)C)cc1 (stereo unspecified),> 50,,,,290
Cc1c(C)c2c(c(C)c1N)CC(C)(CS(=O)(=O)c1ccccc1)O2 (stereo unspecified),36.6,,,,800
Cc1c(C)c2c(c(C)c1N)CC(C)(CN1CCN(C(c3ccccc3)c3ccccc3)CC1)O2 (stereo unspecified),> 50,,62.8,1664,70
Cc1c(C)c2c(c(C)c1N)CC(C)(CSc1ccc(O)cc1)O2 (stereo unspecified),> 50,,,,220
COCC1(C)Cc2c(C)c(N)c(C)c(C)c2O1 (stereo unspecified),20.1,,76.7,1934,300
Cc1c(C)c2c(c(C)c1N)CC(C)(CSc1ccc(F)cc1)O2 (stereo unspecified),17.9,,61.8,1625,220
Cc1c(C)c2c(c(C)c1N)CC(C)(CBr)O2 (stereo unspecified),16,,34.5,1115,300
Cc1c(C)c2c(c(C)c1N)CC(C)(CNCc1ccccc1)O2 (stereo unspecified),9.1,,46.1,1340,290
CCCSCC1(C)Cc2c(C)c(N)c(C)c(C)c2O1 (stereo unspecified),24.6,,56.4,1540,280
Cc1c(C)c2c(c(C)c1N)CC(C)(CSCCC(=O)O)O2 (stereo unspecified),43,0,,,
Cc1c(C)c2c(c(C)c1N)CC(C)(CN1CCOCC1)O2 (stereo unspecified),19.2,,103.1,3209,410
Cc1c(N)c(C)c2c(c1CN1CCCCC1)OC(C)(C)C2,> 50,3,,,

SMILES,ED50 [1] [mg/kg],inhibition [2] [%],Increase [3] [%],Locomotor activity [4],IC50 [5] [nM]
Cc1c(C)c2c(c(C)c1N)CC(C)(CSCc1ccccc1)O2 (stereo unspecified),32,,33.6,1099,260
CCNc1c(C)c(C)c2c(c1C)CC(C)(C)O2,38.9,16,,,
Cc1c(C)c2c(c(C)c1N)CC(C)(C)O2,7.8,,31.5,<509,760
Cc1c(C)c2c(c(C)c1Nc1ccccc1)CC(C)(C)O2,> 50,,,,280
Cc1c(C)c2c(c(C)c1N)CC(C)(C[S+]([O-])c1ccccc1)O2 (stereo unspecified),31.3,,,,660
Cc1ccc(C2c3c(C)c(N)c(C)c(C)c3OC2(C)C)cc1 (stereo unspecified),> 50,,,,300
CCOC(=O)Nc1c(C)c(C)c2c(c1C)CC(C)(C)O2,> 100,1,,,
Cc1c(C)c2c(c(C)c1N)CC(C)(CNCCc1ccccc1)O2 (stereo unspecified),14.2,,,,290
Cc1c(C)c2c(c(N(C)C)c1N)CC(C)(C)O2,22.3,,,,550
CCCCCc1ccc(C2c3c(C)c(N)c(C)c(C)c3OC2(C)C)cc1 (stereo unspecified),42.2,,,,50
Cc1c(C)c2c(c(C)c1N)C(c1ccc(C(C)C)cc1)C(C)(C)O2 (stereo unspecified),> 50,,,,290
Cc1c(C)c2c(c(C)c1NC=O)CC(C)(C)O2,> 100,0,,,
Cc1c(C)c2c(c(C)c1Nc1ccc(Cl)cc1)CC(C)(C)O2,> 50,,,,300
COC(=O)/C=C\C1(C)Cc2c(C)c(N)c(C)c(C)c2O1 (stereo unspecified),> 100,38,,,
Cc1c(C)c2c(c(C)c1N)CC(C)(CNCCCCc1ccccc1)O2 (stereo unspecified),17,,,,80
CC(=O)Nc1c(C)c(C)c2c(c1C)CC(C)(C)O2,> 100,-2,,,
Cc1c(C)c2c(c(C)c1N)CC(C)(CSCCO)O2 (stereo unspecified),> 50,11,,,
Cc1c(C)c2c(c(C)c1N)C(C(C)C)C(C)(C)O2 (stereo unspecified),14,,,,290
CCC(=O)Nc1c(C)c(C)c2c(c1C)CC(C)(C)O2,> 100,1,,,
Cc1c(C)c2c(c(C)c1Nc1cccnc1)CC(C)(C)O2,> 50,4,,,
Cc1c(C)c2c(c(C)c1Nc1ccc3c(c1)CC(C)(C)O3)CC(C)(C)O2,> 25,,,,30
Cc1c(N)c(C)c2c(c1CC(C)C)OC(C)(C)C2,13.3,,,,140
CC(C)=Cc1c(C)c(N)c(C)c2c1OC(C)(C)C2,21.9,,,,300

# Reference: ChEMBL document CHEMBL1129943, “5-aminocoumarans: dual inhibitors of lipid peroxidation and dopamine release with protective effects against central nervous system trauma and ischemia” (J Med Chem, 1997)
